pIC50: −log10 of the molar value.
Assays:
KB [1] = assay: Antiproliferative activity against human KB cells at 10 uM after 72 hrs by fluorescence method; format: functional; details: read-out: GI
Outline: (§1)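 KB cells. Growth inhibition was recorded as a percentage at fixed 10 and 1 μM concentrations, with IC50 determined separately for selected compounds.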

KB [2] = assay: Antiproliferative activity against human KB cells at 1 uM after 72 hrs by fluorescence method; format: functional; details: read-out: GI; outline: as §1
[3] = Inhibition of tubulin polymerization
KB [4] = assay: Antiproliferative activity against human KB cells after 72 hrs by fluorescence method; format: functional, cell-based; outline: as §1
HCT-116 [5] = assay: Antiproliferative activity against human HCT116 cells at 10 uM after 72 hrs by fluorescence method; format: functional; details: HCT-116, 72 h, read-out: GI
Outline: (§2)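 Panel of HCT116, MCF7 and HL60 cancer cells, each paired with a resistant counterpart (HCT15, MCF7R, HL60R). Growth inhibition was recorded as a percentage at 10 and 1 μM of test compound.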

HCT-116 [6] = assay: Antiproliferative activity against human HCT116 cells at 1 uM after 72 hrs by fluorescence method; format: functional; details: HCT-116, 72 h, read-out: GI; outline: as §2
HCT-15 [7] = assay: Antiproliferative activity against human HCT15 cells at 10 uM after 72 hrs by fluorescence method; format: functional; details: HCT-15, 72 h, read-out: GI; outline: as §2
HCT-15 [8] = assay: Antiproliferative activity against human HCT15 cells at 1 uM after 72 hrs by fluorescence method; format: functional; details: HCT-15, 72 h, read-out: GI; outline: as §2
MCF7 [9] = assay: Antiproliferative activity against human MCF7 cells at 10 uM after 72 hrs by fluorescence method; format: functional; details: MCF7, 72 h, read-out: GI; outline: as §2
MCF7 [10] = assay: Antiproliferative activity against human MCF7 cells at 1 uM after 72 hrs by fluorescence method; format: functional; details: MCF7, 72 h, read-out: GI; outline: as §2
[11] = Antiproliferative activity against human MCF7/R cells at 10 uM after 72 hrs by fluorescence method; format: functional; details: MCF7R, read-out: GI; outline: as §2
[12] = Antiproliferative activity against human MCF7/R cells at 1 uM after 72 hrs by fluorescence method; format: functional; details: MCF7R, read-out: GI; outline: as §2
HL-60 [13] = assay: Antiproliferative activity against human HL60 cells at 10 uM after 72 hrs by fluorescence method; format: functional; details: HL-60, 72 h, read-out: GI; outline: as §2
HL-60 [14] = assay: Antiproliferative activity against human HL60 cells at 1 uM after 72 hrs by fluorescence method; format: functional; details: HL-60, 72 h, read-out: GI; outline: as §2
[15] = Antiproliferative activity against human HL60R cells at 10 uM after 72 hrs by fluorescence method; format: functional; details: read-out: GI; outline: as §2
[16] = Antiproliferative activity against human HL60R cells at 1 uM after 72 hrs by fluorescence method; format: functional; details: read-out: GI; outline: as §2

SMILES	inhibition of growth at 10 µM (KB [1]) [%]	inhibition of growth at 1 µM (KB [2]) [%]	pIC50 [3]	pIC50 (KB [4])	inhibition of growth at 10 µM (HCT-116 [5]) [%]	inhibition of growth at 1 µM (HCT-116 [6]) [%]	inhibition of growth at 10 µM (HCT-15 [7]) [%]	inhibition of growth at 1 µM (HCT-15 [8]) [%]	inhibition of growth at 10 µM (MCF7 [9]) [%]	inhibition of growth at 1 µM (MCF7 [10]) [%]	inhibition of growth at 10 µM [11] [%]	inhibition of growth at 1 µM [12] [%]	inhibition of growth at 10 µM (HL-60 [13]) [%]	inhibition of growth at 1 µM (HL-60 [14]) [%]	inhibition of growth at 10 µM [15] [%]	inhibition of growth at 1 µM [16] [%]
O=C1NC2CCc3cccc(c32)-c2c1[nH]c1ccccc21 (centres undefined)	81	63	5.28	6.05	80	64	87	75	39	46	72	67	90	83	81	70
O=C1c2[nH]c3ccccc3c2-c2ccccc2C2CCCN12 (centres undefined)	100	27	5.38	5.30	81	64	84	78	55	28	75	56	84	49	80	49
CC[C@H]1c2ccccc2-c2c([nH]c3ccccc23)C(=O)N1C	100	100	5.39	8.70	100	91	100	92	96	85	92	75	100	85	89	70
CC[C@@H]1NC(=O)c2[nH]c3ccccc3c2-c2ccccc21	100	100	5.74	7.46	100	85	100	94	92	82	96	84	100	90	95	78
